For 18 compounds, IC50 results are on record in ChEMBL document CHEMBL1138633, “Synthesis and CYP24 inhibitory activity of 2-substituted-3,4-dihydro-2H-naphthalen-1-one (tetralone) derivatives” (Bioorg Med Chem Lett, 2004).

By IC50 is commonly meant the point on the concentration scale where inhibition reaches its midpoint. A low value points to greater potency.

The test deals with T1, 1,25-dihydroxyvitamin D(3) 24-hydroxylase, mitochondrial (Rattus norvegicus, UniProt Q09128).
T1 sequence (Q09128 whole entry): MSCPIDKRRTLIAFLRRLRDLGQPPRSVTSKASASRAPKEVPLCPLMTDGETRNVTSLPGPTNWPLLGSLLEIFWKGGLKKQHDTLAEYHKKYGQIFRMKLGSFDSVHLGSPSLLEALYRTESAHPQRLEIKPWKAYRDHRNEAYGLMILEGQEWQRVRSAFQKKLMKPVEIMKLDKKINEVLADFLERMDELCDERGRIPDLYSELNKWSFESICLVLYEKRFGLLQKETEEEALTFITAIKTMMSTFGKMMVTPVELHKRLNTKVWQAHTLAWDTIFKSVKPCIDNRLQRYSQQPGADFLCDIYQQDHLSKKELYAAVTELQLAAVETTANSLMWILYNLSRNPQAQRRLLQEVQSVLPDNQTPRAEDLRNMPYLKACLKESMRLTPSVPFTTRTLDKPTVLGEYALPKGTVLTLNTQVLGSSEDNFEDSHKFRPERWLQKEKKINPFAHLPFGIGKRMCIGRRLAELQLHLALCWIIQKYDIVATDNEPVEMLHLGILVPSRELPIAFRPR
Nature of the test: Inhibitory activity against 25-hydroxyvitamin D3 24-hydroxylase of rat kidney mitochondria. In a few lines:
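Substrate was [26,27-methyl-3H]-25-hydroxyvitamin D3, taken from a stock of labelled plus unlabelled 25 µM 25(OH)D3 holding 5 µCi/mL. It was incubated with NADPH and inhibitor at varying concentrations (in acetonitrile) in phosphate buffer pH 7.4, shaking at 37 °C for 30 min. Metabolites were extracted with ethyl acetate and analysed by HPLC with online radioactivity detection, quantified by peak area. Results are % inhibition relative to an acetonitrile control.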

On to `CC(=O)N1CCN(c2ccc(OC[C@H]3CO[C@](Cn4ccnc4)(c4ccc(Cl)cc4Cl)O3)cc2)CC1` [KETOCONAZOLE], for which the IC50 amounted to 20 µM.

The compound `CN(C)c1ccc(CC2CCc3cc(O)ccc3C2=O)cc1` (stereo not drawn) registered a 50% inhibitory concentration (IC50) of 18 µM.

Consider `COc1ccc2c(c1)CC/C(=C\c1cc(C(F)(F)F)ccc1C(F)(F)F)C2=O`, for which the half-inhibitory concentration (IC50) is greater than 100 µM.

For the compound `CN(C)c1ccc(/C=C2\CCc3cc(O)ccc3C2=O)cc1`, the 50% inhibitory concentration (IC50) is greater than 100 µM.

For `O=C1/C(=C/c2ccccc2-c2ccccc2)CCc2cc(O)ccc21`, the IC50 is greater than 100 µM.

`COc1ccc2c(c1)CC/C(=C\c1ccccc1C)C2=O` had an IC50 greater than 20 µM.

Compound `O=C1c2ccc(O)cc2CCC1Cc1ccccc1-c1ccccc1` (stereo not drawn) came in with an IC50 of 2.1 µM. In other words, the single-digit micromolar range.

`COc1ccc2c(c1)CCC(Cc1cc(C(F)(F)F)ccc1C(F)(F)F)C2=O` (stereo not drawn): half-maximal inhibition (IC50) was put at 4.5 µM.

Consider `O=C1/C(=C/c2ccc(O)cc2)CCc2cc(O)ccc21`, for which the IC50 was greater than 20 µM.

Consider `COc1ccc2c(c1)CCC(Cc1ccc(O)cc1)C2=O` (stereo not drawn), for which 3.5 µM corresponded to half-maximal inhibition (IC50).

In the case of `O=C1c2ccc(O)cc2CCC1Cc1ccc(O)cc1` (stereo not drawn), the IC50 was determined as 8.9 µM.

Regarding `O=C1/C(=C/c2ccc(-c3ccccc3)cc2)CCc2cc(O)ccc21`, the concentration for half-maximal inhibition (IC50) is greater than 100 µM.

`COc1ccc2c(c1)CC/C(=C\c1cccc(N(C)C)c1)C2=O`: the IC50 is greater than 100 µM.

Turning to `O=C1c2ccc(O)cc2CCC1Cc1ccc(-c2ccccc2)cc1` (stereo not drawn), the IC50 is greater than 20 µM.

`COc1ccc2c(c1)CCC(Cc1ccc(O)cc1)C2` (stereo not drawn) had an IC50 of 2.6 µM.

In turn, `COc1ccc2c(c1)CCC(Cc1ccccc1C)C2=O` (stereo not drawn) yielded an IC50 of 0.9 µM.

Take `COc1ccc2c(c1)CC/C(=C\c1ccccc1Br)C2=O`: inhibition was half-maximal at 100 µM (IC50).

`COc1ccc2c(c1)CC/C(=C\c1ccc(O)cc1)C2=O` yielded a 50% inhibitory concentration (IC50) greater than 20 µM.
